Reference: article PMC7471432 (Acta Pharmacologica Sinica, 2020)
Where two headings read alike, the source gives them in different places.

Columns and labels:
[1] = test system: 6-Hz-induced seizure model mice; test: 6-Hz corneal kindling epilepsy test; format: in vivo, mouse; settings: 100 mg/kg; GM oral 60 min prior to stimulation; 32 mA
[2] = test system: cultured mouse hippocampal neurons; format: cell-based
Summary of the method: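 Hippocampi from E18 C57BL/6 mouse embryos were digested with 3 mg/mL proteinase for 8 min at 32 °C, triturated, and plated on poly-D-lysine coverslips. Cells were switched to serum-free Neurobasal-A/B-27 after 6 h and recorded after 12 days. Whole-cell current-clamp used a KCl/EGTA pipette (pH 7.2) and perfused NaCl/HEPES bath (pH 7.4), at room temperature.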

[3] = test system: NaV currents; test: NaV currents, whole-cell voltage-clamp, acutely isolated rat hippocampal neurons; format: cell-based
[4] = test system: CaV currents; test: Total CaV currents, whole-cell voltage-clamp, rat hippocampal neurons; format: cell-based; settings: read-out: IC50 on total CaV currents; holding −90 mV, test pulse 0 mV, n = 6
Summary of the method: (§1)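 Rat hippocampal neurons were recorded in whole-cell voltage-clamp with a CsCl/TEA/5 mM MgATP internal (pH 7.2) and a bath containing 5 mM CaCl2 and 20 mM TEA-Cl (pH 7.4). Currents were evoked by steps from −90 mV to 0 mV at room temperature. Activation and inactivation curves were fitted with Boltzmann equations, and IC50 with a 3-parameter Hill equation.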

[5] = test system: HVA calcium currents; test: High-voltage-activated; format: cell-based, rat; settings: 10 µmol/L GM
Summary of the method: as §1

[6] = test system: LVA calcium currents; test: Low-voltage-activated; format: cell-based, rat; settings: 10 µmol/L GM
Summary of the method: as §1

[7] = test system: delayed rectifier potassium current (IK); test: Delayed rectifier potassium current; format: cell-based, rat; settings: read-out: IC50 on IK; n = 5
Summary of the method: (§2)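 Rat hippocampal neurons were recorded in whole-cell voltage-clamp with a KCl/EGTA internal and a NaCl/KCl bath. Cells were held at −50 mV, prepulsed to −110 mV for 500 ms, then stepped from −110 to 40 mV. For IK, a 50 ms step to −50 mV removed IA, and amplitude was read at 300 ms. IA was read as peak. IC50 came from a 3-parameter Hill fit.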

[8] = test system: transient outward potassium current (IA); test: Transient outward potassium current; format: cell-based, rat; settings: read-out: IC50 on IA; n = 5
Summary of the method: as §2

[9] = target: T1, human Kir2.1 channels (Homo sapiens, UniProt P63252); test: Kir2.1 currents in HEK-293 cells stably expressing hKir2.1; format: cell-based
T1 sequence (P63252 1-427): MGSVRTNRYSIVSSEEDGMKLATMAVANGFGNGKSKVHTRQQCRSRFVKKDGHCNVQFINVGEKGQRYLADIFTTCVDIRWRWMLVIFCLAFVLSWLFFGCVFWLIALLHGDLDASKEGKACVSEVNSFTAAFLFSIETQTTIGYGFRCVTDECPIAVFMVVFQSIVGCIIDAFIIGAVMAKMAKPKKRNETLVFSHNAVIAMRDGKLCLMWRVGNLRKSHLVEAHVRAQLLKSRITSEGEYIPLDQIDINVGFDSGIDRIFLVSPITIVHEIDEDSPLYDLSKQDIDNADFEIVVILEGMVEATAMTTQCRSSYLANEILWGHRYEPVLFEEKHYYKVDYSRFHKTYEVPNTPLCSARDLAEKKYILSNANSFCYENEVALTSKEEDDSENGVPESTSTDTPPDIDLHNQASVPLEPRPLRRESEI
Summary of the method: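 HEK-293 cells stably expressing human Kir2.1 were held at −70 mV and given a 500 ms test pulse to −140 mV. The internal was 140 mM KCl with EGTA (pH 7.2) and the bath was NaCl/KCl (pH 7.4), at room temperature. Inhibition ratios are means ± SEM, compared with paired t test against control.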

[10] = test system: nACh receptors; test: Acetylcholine-evoked currents, cultured rat hippocampal neurons; format: cell-based; settings: 30 μmol/L GM
Summary of the method: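 Cultured rat hippocampal neurons were held at −60 mV in whole-cell mode, and acetylcholine-evoked currents were recorded at room temperature with and without test compound. Concentration–response data (IDrug/IControl) were fitted to a 3-parameter Hill equation to obtain IC50. Data are means ± SEM.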

[11] = test system: GABA receptors; test: GABA-induced currents, rat hippocampal neurons; format: cell-based; settings: n = 4
Summary of the method: (§3)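 Whole-cell recordings were made at room temperature from rat hippocampal neurons held at −60 mV. Currents were activated by applying the corresponding ligand under continuous bath perfusion. Signals were filtered at 2 kHz and digitized at 10 kHz. Data are means ± SEM, tested by paired two-tailed t test against control.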

[12] = test system: NMDA receptors; test: NMDA-induced currents, rat hippocampal neurons; format: cell-based; settings: n = 4
Summary of the method: as §3

[13] = test system: AMPA receptors; test: AMPA-induced currents, rat hippocampal neurons; format: cell-based; settings: n = 4
Summary of the method: as §3

[14] = test system: KA receptors; test: KA-induced currents, rat hippocampal neurons; format: cell-based; settings: n = 4
Summary of the method: as §3

[15] = test system: MES-induced seizure model mice; test: MES-induced seizure assay; format: in vivo, mouse; settings: oral
[16] = test system: isolated rat aorta strips; settings: 10 µmol/L GM; cited from earlier work

CC[C@@H](C(N)=O)N1CCCC1=O [LEV, Levetiracetam, reference compound]
Protection rate (%) [1]: 100%

Geissoschizine methyl ether [GM]
resting membrane potential after GM perfusion [2]: did not change
inhibition ratio of firing frequency ([2]; 1 μmol/L GM, n = 6): 45.3% ± 3.7%
inhibition ratio of firing frequency ([2]; 3 μmol/L GM, n = 6): 49.6% ± 5.1%
reduction of action potential amplitude ([2]; 3 μmol/L GM, n = 6): 9.5% ± 1.8%
inhibition ratio of firing frequency ([2]; 10 μmol/L GM, n = 6): 82.3% ± 1.1%
reduction of action potential amplitude ([2]; 10 μmol/L GM, n = 6): 20.9% ± 3.2%
half-width of the action potential ([2]; 10 μmol/L GM, control 2.0 ± 0.2 ms, n = 6): 2.7 ± 0.4 ms
inhibition ratio of firing frequency ([2]; 30 μmol/L GM, n = 6): 97.8% ± 0.5%
reduction of action potential amplitude ([2]; 30 μmol/L GM, n = 6): 100.0%
half-activation voltage of NaV currents ([3]; 10 µmol/L GM, control −45.1 ± 1.0 mV): −42.7 ± 0.8 mV
V1/2 of steady-state inactivation of NaV currents ([3]; 10 µmol/L GM, control −54.4 ± 0.5 mV): −61.4 ± 0.6 mV
IC50 ([3]; read-out: IC50 on NaV currents, holding −90 mV, test pulse −20 mV, n = 7): 10.2 µM
IC50 [4]: 13.3 µM
change of activation curve of HVA currents [5]: did not exhibit a remarkable change
reduction of HVA currents ([5]; elicited at 0 mV, n = 7): 28.5% ± 10.9%
shift in inactivation curve of HVA currents ([5]; n = 9): No significant shift
change of activation curve of LVA currents [6]: did not exhibit a remarkable change
reduction of LVA currents ([6]; elicited at 0 mV, n = 7): 48.4% ± 6.9%
effect on LVA current inactivation ([6]; n = 5): lack of an effect
IC50 [7]: 1.6 µM
IC50 [8]: 50 µM
inhibition ratio of Kir2.1 currents ([9]; 10 µmol/L GM, n = 5): 1.3% ± 2.2%
inhibition ratio of Kir2.1 currents ([9]; 30 µmol/L GM, n = 7): 3.8% ± 1.5%
inhibition ratio of Kir2.1 currents ([9]; 100 µmol/L GM, n = 10): 13.9% ± 2.2%
inhibition of acetylcholine-evoked currents [10]: completely inhibited
change of GABA receptor-mediated currents ([11]; 30 µmol/L GM): No remarkable changes
modulation of GABA receptor-mediated currents ([11]; 100 µmol/L GM): very weak
change of NMDA (glutamate) receptor-mediated currents ([12]; 30 µmol/L GM): No remarkable changes
modulation of NMDA (glutamate) receptor-mediated currents ([12]; 100 µmol/L GM): very weak
change of AMPA (glutamate) receptor-mediated currents ([13]; 30 µmol/L GM): No remarkable changes
modulation of AMPA (glutamate) receptor-mediated currents ([13]; 100 µmol/L GM): very weak
change of KA (glutamate) receptor-mediated currents ([14]; 30 µmol/L GM): No remarkable changes
modulation of KA (glutamate) receptor-mediated currents ([14]; 100 µmol/L GM): very weak
ED50 for protection against MES [15]: 78.9 (60.3–103.3) mg/kg
Protection rate (%) [1]: 70%
effect on Bay K8644- or Ca2+-induced contractions [16]: able to relax
